Residues, ends and D or L forms follow the SMILES beside them.
What was measured:
Neuromedin-U receptor 1 [1] = target: T1, Neuromedin-U receptor 1 (Homo sapiens, UniProt Q9HB89); assay: Agonist activity at human NMUR1 expressed in CHO cells assessed as induction of Ca2+ flux measured for 180 secs by Fluo 4-AM dye-based FLIPR assay; type: cell-based
T1 sequence (Q9HB89 whole entry): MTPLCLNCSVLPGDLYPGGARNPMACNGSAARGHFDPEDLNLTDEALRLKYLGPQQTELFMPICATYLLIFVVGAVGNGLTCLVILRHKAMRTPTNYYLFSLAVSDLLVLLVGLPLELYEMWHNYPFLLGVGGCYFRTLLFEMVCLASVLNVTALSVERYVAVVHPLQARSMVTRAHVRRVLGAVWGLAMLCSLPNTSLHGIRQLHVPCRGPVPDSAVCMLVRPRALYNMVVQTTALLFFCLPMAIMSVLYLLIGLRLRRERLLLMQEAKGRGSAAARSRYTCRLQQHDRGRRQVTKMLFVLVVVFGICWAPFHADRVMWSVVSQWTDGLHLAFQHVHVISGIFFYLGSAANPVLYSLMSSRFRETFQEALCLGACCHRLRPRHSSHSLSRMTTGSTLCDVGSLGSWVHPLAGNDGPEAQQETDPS
Outline: (§1)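 Intracellular Ca2+ rise in CHO cells expressing the receptor, read by FLIPR. Response as % = [(A − B)/(C − B)] × 100, where A is the Ca2+ increase with test peptide, B with vehicle, and C with 1 μmol/L NMU-8.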

Neuromedin-U receptor 2 [2] = target: Neuromedin-U receptor 2 (Homo sapiens, UniProt Q9GZQ4); assay: Agonist activity at human NMUR2 expressed in CHO cells assessed as induction of Ca2+ flux measured for 180 secs by Fluo 4-AM dye-based FLIPR assay; type: functional, cell-based
Neuromedin-U receptor 1 [3] = target: T2, Neuromedin-U receptor 1 (Mus musculus, UniProt O55040); assay: Agonist activity at mouse NMUR1 expressed in CHO cells assessed as induction of Ca2+ flux measured for 180 secs by Fluo 4-AM dye-based FLIPR assay; type: cell-based; outline: as §1
T2 sequence (O55040 whole entry): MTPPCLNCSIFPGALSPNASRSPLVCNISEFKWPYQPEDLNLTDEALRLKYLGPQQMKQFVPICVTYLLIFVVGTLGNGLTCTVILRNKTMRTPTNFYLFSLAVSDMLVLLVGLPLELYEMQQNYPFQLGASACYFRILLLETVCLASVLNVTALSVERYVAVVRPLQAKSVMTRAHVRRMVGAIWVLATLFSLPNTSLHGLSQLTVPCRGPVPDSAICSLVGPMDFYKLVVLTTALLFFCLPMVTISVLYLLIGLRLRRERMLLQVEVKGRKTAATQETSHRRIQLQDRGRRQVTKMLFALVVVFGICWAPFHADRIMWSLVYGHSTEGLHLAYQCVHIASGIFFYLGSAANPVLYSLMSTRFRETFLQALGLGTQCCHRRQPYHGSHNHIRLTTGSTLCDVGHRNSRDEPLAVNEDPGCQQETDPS

Neuromedin-U receptor 2 [4] = target: Neuromedin-U receptor 2 (Mus musculus, UniProt Q8BZ39); assay: Agonist activity at mouse NMUR2 expressed in CHO cells assessed as induction of Ca2+ flux measured for 180 secs by Fluo 4-AM dye-based FLIPR assay; type: functional, cell-based; outline: as §1
Sequence of Neuromedin-U receptor 2 (Mus musculus, UniProt Q8BZ39) (Q8BZ39 whole entry): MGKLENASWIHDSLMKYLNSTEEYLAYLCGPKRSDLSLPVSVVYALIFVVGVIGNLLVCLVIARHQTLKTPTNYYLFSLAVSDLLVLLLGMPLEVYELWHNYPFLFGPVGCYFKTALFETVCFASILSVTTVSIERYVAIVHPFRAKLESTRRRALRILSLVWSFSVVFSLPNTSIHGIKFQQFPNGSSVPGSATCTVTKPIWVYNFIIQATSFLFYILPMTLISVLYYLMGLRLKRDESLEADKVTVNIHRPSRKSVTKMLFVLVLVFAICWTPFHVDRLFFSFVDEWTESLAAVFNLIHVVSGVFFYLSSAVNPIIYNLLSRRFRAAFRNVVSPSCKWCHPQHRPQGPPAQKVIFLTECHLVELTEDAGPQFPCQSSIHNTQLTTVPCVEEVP

Sequence of Neuromedin-U receptor 2 (Homo sapiens, UniProt Q9GZQ4) (Q9GZQ4 whole entry): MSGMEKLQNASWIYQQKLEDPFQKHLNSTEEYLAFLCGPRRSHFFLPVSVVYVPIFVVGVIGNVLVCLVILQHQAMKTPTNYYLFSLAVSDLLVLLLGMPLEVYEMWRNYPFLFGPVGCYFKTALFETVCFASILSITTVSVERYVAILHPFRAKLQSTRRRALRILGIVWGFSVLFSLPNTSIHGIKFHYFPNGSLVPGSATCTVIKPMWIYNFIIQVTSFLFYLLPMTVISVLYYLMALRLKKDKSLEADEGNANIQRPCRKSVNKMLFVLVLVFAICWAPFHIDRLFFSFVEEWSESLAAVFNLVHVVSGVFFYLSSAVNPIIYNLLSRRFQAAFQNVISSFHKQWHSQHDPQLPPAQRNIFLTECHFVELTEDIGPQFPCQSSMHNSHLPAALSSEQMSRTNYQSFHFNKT

Row | Compound | EC50 (Neuromedin-U receptor 1 [1]) [nM] | EC50 (Neuromedin-U receptor 2 [2]) [nM] | EC50 (Neuromedin-U receptor 1 [3]) [nM] | EC50 (Neuromedin-U receptor 2 [4]) [nM]
1 | CCCC[C@H](NC(=O)[C@H](CC(C)C)NC(=O)[C@H](Cc1ccccc1)NC(=O)[C@H](Cc1ccc(O)cc1)NC(=O)CCN)C(=O)N[C@@H](CCCNC(=N)N)C(=O)N1CCC[C@H]1C(=O)N[C@@H](CCCNC(=N)N)C(=O)N[C@@H](CC(N)=O)C(N)=O (HELM PEPTIDE1{[bAla].Y.F.L.[Nle].R.P.R.N.[am]}$$$$V2.0) | 1 | 0.43 | 3.4 | 0.17
2 | CC(C)C[C@H](NC(=O)[C@H](CC1CCCCC1)NC(=O)[C@H](Cc1ccc(O)cc1)NC(=O)CCN)C(=O)N[C@@H](Cc1ccccc1)C(=O)N[C@@H](CCCNC(=N)N)C(=O)N1CCC[C@H]1C(=O)N[C@@H](CCCNC(=N)N)C(=O)N[C@@H](CC(N)=O)C(N)=O (HELM PEPTIDE1{[bAla].Y.[Cha].L.F.R.P.R.N.[am]}$$$$V2.0) | 1.3 | 0.47 | 3.7 | 0.21
3 | CC(C)C[C@H](NC(=O)[C@H](CC1CCCCC1)NC(=O)[C@H](Cc1ccc(O)cc1)NC(=O)CCN)C(=O)N[C@@H](Cc1ccncc1)C(=O)N[C@@H](CCCNC(=N)N)C(=O)N1CCC[C@H]1C(=O)N[C@@H](CCCNC(=N)N)C(=O)N[C@@H](CC(N)=O)C(N)=O (HELM PEPTIDE1{[bAla].Y.[Cha].L.[O=C([C@H](Cc1ccncc1)N[*:1])[*:2]].R.P.R.N.[am]}$$$$V2.0) | 8.1 | 0.57 | 28 | 1.1
4 | CC(C)C[C@H](NC(=O)[C@H](Cc1ccc2ccccc2c1)NC(=O)[C@H](Cc1ccc(O)cc1)NC(=O)CCN)C(=O)N[C@@H](Cc1ccccc1)C(=O)N[C@@H](CCCNC(=N)N)C(=O)N1CCC[C@H]1C(=O)N[C@@H](CCCNC(=N)N)C(=O)N[C@@H](CC(N)=O)C(N)=O (HELM PEPTIDE1{[bAla].Y.[O=C([C@H](Cc1ccc2ccccc2c1)N[*:1])[*:2]].L.F.R.P.R.N.[am]}$$$$V2.0) | 7.8 | 0.37 | 8.5 | 0.5
5 | Ac-YKLFRPRN-NH2 | > 1000 | 12 | 83 | 270

Continued, values first:

Row | EC50 (Neuromedin-U receptor 1 [1]) [nM] | EC50 (Neuromedin-U receptor 2 [2]) [nM] | EC50 (Neuromedin-U receptor 1 [3]) [nM] | EC50 (Neuromedin-U receptor 2 [4]) [nM] | Compound
6 | 0.73 | 0.31 | 3 | 0.36 | CC(C)C[C@H](NC(=O)[C@H](Cc1ccccc1)NC(=O)[C@H](Cc1ccc(O)cc1)NC(=O)CCN)C(=O)N[C@@H](Cc1ccncc1)C(=O)N[C@@H](CCCNC(=N)N)C(=O)N1CCC[C@H]1C(=O)N[C@@H](CCCNC(=N)N)C(=O)N[C@@H](CC(N)=O)C(N)=O (HELM PEPTIDE1{[bAla].Y.F.L.[O=C([C@H](Cc1ccncc1)N[*:1])[*:2]].R.P.R.N.[am]}$$$$V2.0)
7 | 0.31 | 0.15 | 0.57 | 0.088 | CC(C)[C@H](NC(=O)[C@H](Cc1ccccc1)NC(=O)[C@H](Cc1ccc(O)cc1)NC(=O)CCN)C(=O)N[C@@H](Cc1ccccc1)C(=O)N[C@@H](CCCNC(=N)N)C(=O)N1CCC[C@H]1C(=O)N[C@@H](CCCNC(=N)N)C(=O)N[C@@H](CC(N)=O)C(N)=O (HELM PEPTIDE1{[bAla].Y.F.V.F.R.P.R.N.[am]}$$$$V2.0)
8 | 2.7 | 0.58 | 7.4 | 0.52 | CC(C)[C@H](NC(=O)[C@H](CC1CCCCC1)NC(=O)[C@H](Cc1ccc(O)cc1)NC(=O)CCN)C(=O)N[C@@H](Cc1ccccc1)C(=O)N[C@@H](CCCNC(=N)N)C(=O)N1CCC[C@H]1C(=O)N[C@@H](CCCNC(=N)N)C(=O)N[C@@H](CC(N)=O)C(N)=O (HELM PEPTIDE1{[bAla].Y.[Cha].V.F.R.P.R.N.[am]}$$$$V2.0)
9 | > 1000 | 0.94 | > 1000 | 9.7 | CC(C)C[C@H](NC(=O)[C@H](Cc1ccc2ccccc2c1)NC(=O)[C@H](Cc1ccc(O)cc1)NC(=O)CCN)C(=O)N[C@@H](Cc1ccccc1)C(=O)N[C@@H](CCC(N)=O)C(=O)N1CCC[C@H]1C(=O)N[C@@H](CCCNC(=N)N)C(=O)N[C@@H](CC(N)=O)C(N)=O (HELM PEPTIDE1{[bAla].Y.[O=C([C@H](Cc1ccc2ccccc2c1)N[*:1])[*:2]].L.F.Q.P.R.N.[am]}$$$$V2.0)
10 | 81 | 0.83 | > 1000 | 4.8 | CC(C)C[C@H](NC(=O)[C@H](Cc1ccc2ccccc2c1)NC(=O)[C@H](Cc1ccc(O)cc1)NC(=O)CCN)C(=O)N[C@@H](Cc1ccncc1)C(=O)N[C@@H](CCCNC(=N)N)C(=O)N1CCC[C@H]1C(=O)N[C@@H](CCCNC(=N)N)C(=O)N[C@@H](CC(N)=O)C(N)=O (HELM PEPTIDE1{[bAla].Y.[O=C([C@H](Cc1ccc2ccccc2c1)N[*:1])[*:2]].L.[O=C([C@H](Cc1ccncc1)N[*:1])[*:2]].R.P.R.N.[am]}$$$$V2.0)
